Experimental data from different studies.
Target: Tyrosine-protein kinase BTK (BTK, Homo sapiens, UniProt Q06187)

| SMILES | assay | conditions | remaining binding |
| --- | --- | --- | --- |
| N[C@@H]1CCN(c2nccc(-c3cnn4ncccc34)n2)C1 | binding | 1 µM | 100% |
| CS(=O)(=O)N1CCCC(NC(=O)[C@H](CCC2CCCCC2)NC(=O)c2ccc(CNc3ncnc4c3nnn4-c3ccccc3)cc2)C1 (stereo partly drawn) | cell-free assay, competition with immobilised ligand | 0.1 µM | 100% |
| CC(C)(C)c1ccc(-c2nc(CBr)nn2-c2cccc(O)c2)cc1 | cell-free assay, competition with immobilised ligand | 10 µM | 83% |
| N#Cc1ccccc1CSc1nnc2c(n1)[nH]c1ccccc12 | binding, competition with immobilised ligand | 10 µM | 100% |
| COc1cnc(Nc2cccc(S(N)(=O)=O)c2)nc1N1CCN(c2ccccc2)C(=O)C1 | binding, competition with immobilised ligand | 1 µM | 81% |
| C[C@@H]1CN(c2ccc3ncc(-c4ccc5[nH]nc(C6CC6)c5c4)n3n2)C[C@H](C)O1 | binding, competition with immobilised ligand | 0.5 µM | 89% |
| O=C(O)[C@@H]1[C@@H](Cn2nnc3ccccc3c2=O)CC[C@H]1C(=O)c1ccc(OCCC2CCOCC2)cc1 | cell-free assay, competition with immobilised ligand | 1 µM | 100% |
| CN(CCCC(F)(F)F)c1nccc(-c2cnn3ncccc23)n1 | binding | 1 µM | 100% |
| O=C(c1ccc(Nc2nccc(-c3cc4ccccc4s3)n2)cc1)N1CCC(N2CCCC2)CC1 | binding, competition with immobilised ligand | 1 µM | 87% |
| Cc1ccc(-n2nc(C(C)(C)C)cc2NC(=O)Nc2ccc(-n3c(N)c(C(N)=O)c4nc5ccc(NCCCN)cc5nc43)cc2)cc1 | cell-free assay, competition with immobilised ligand | 1 µM | 3.3% |
| CN(C)c1nccc(-c2cnn3ncccc23)n1 | binding | 1 µM | 85% |
| O=C(NCCCN1CCOCC1)c1ccc(Nc2ncc(Cl)c(-c3ccc(Cl)s3)n2)cc1 | binding, competition with immobilised ligand | 1 µM | 100% |
| O=C(Nc1cccnn1)N1CC(C/C=C/c2cncc(Oc3ccc(C(F)(F)F)cn3)n2)C1 | cell-free assay, competition with immobilised ligand | 1 µM | 59% |
| CN(c1nccc(-c2cnn3ncccc23)n1)C1CC1 | binding | 1 µM | 100% |
| CC(=O)Nc1c(C(C)=O)c(=O)n(C)c2nc(-c3ccc(Cl)cc3Cl)c(-c3ccc(Cl)cc3)cc12 | cell-free assay, competition with immobilised ligand | 1 µM | 88% |
| Cc1cnn2ncc(-c3ccnc(N(C)C)n3)c2c1 | binding | 1 µM | 91% |
| O=C(N1CCS(=O)(=O)CC1)N1C[C@H](c2ccc(OC(F)(F)F)cc2)C[C@H](c2nc(C3CC3)no2)C1 | cell-free assay, competition with immobilised ligand | 1 µM | 100% |
| O=C(c1ccc(Nc2ncc(Cl)c(-c3cc4ccccc4s3)n2)cc1)N1CCC(N2CCCC2)CC1 | binding, competition with immobilised ligand | 1 µM | 63% |
| COc1ccnn2ncc(-c3ccnc(N(C)C)n3)c12 | binding | 1 µM | 94% |
| CN(c1ccnc(CNc2nc(Nc3ccc4c(c3)CC(=O)N4)ncc2C(F)(F)F)n1)S(C)(=O)=O | cell-free assay, competition with immobilised ligand | 1 µM | 63% |
| O=C(Nc1c[nH]nc1C(=O)NC1CCNCC1)c1cc(F)cc(F)c1 | binding, competition with immobilised ligand | 1 µM | 100% |
| Nc1ncc2c(n1)-c1c([nH]c3ccc(C#CC4CC4)cc13)CCCC2 | binding, competition with immobilised ligand | 1 µM | 61% |
| C[C@H]1CCN(c2nccc(-c3cnn4ncccc34)n2)C1 | binding | 1 µM | 95% |
| O=C1CCc2cc(Nc3cc(OC4CCOCC4)c([N+](=O)[O-])cc3Cl)ccc2N1 | cell-free assay, competition with immobilised ligand | 1 µM | 100% |
